Reference: ChEMBL document CHEMBL1153726, “Synthesis and anticancer activity of sclerophytin-inspired hydroisobenzofurans” (Bioorg Med Chem Lett, 2009)

Columns and labels:
[1] = Antitumor activity against human KB3 cells after 96 hrs by MTT assay; type: functional, cell-based; details: KB3, 96 h
Procedure, shortened: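 Human KB-3 carcinoma cells exposed to increasing compound concentrations; viability read by MTT colorimetric assay after 96 h. Values are means of triplicate assays, expressed relative to untreated controls.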

MDA-MB-468 = assay: Growth inhibition of human MDA-MB-468 cells at 10 uM after 96 hrs by MTT assay; type: functional; set-up: scale not given: the % may be the effect or the level left
T47D = assay: Growth inhibition of human T47D cells at 10 uM after 96 hrs by MTT assay; type: functional; set-up: scale not given: the % may be the effect or the level left
BT-549 = assay: Growth inhibition of human BT549 cells at 10 uM after 96 hrs by MTT assay; type: functional; set-up: scale not given: the % may be the effect or the level left
[2] = Growth inhibition of human Hs 578T cells at 10 uM after 96 hrs by MTT assay; type: functional; set-up: scale not given: the % may be the effect or the level left
MDA-MB-231 = assay: Growth inhibition of human MDA-MB-231 cells at 10 uM after 96 hrs by MTT assay; type: functional; set-up: scale not given: the % may be the effect or the level left
MCF7 = assay: Growth inhibition of human MCF7 cells at 10 uM after 96 hrs by MTT assay; type: functional; set-up: scale not given: the % may be the effect or the level left
DU-145 = assay: Growth inhibition of human DU145 cells at 10 uM after 96 hrs by MTT assay; type: functional; set-up: scale not given: the % may be the effect or the level left
PC-3 = assay: Growth inhibition of human PC3 cells at 10 uM after 96 hrs by MTT assay; type: functional; set-up: scale not given: the % may be the effect or the level left
UO-31 = assay: Growth inhibition of human UO31 cells at 10 uM after 96 hrs by MTT assay; type: functional; set-up: scale not given: the % may be the effect or the level left
TK-10 = assay: Growth inhibition of human TK10 cells at 10 uM after 96 hrs by MTT assay; type: functional; set-up: scale not given: the % may be the effect or the level left
SN12C = assay: Growth inhibition of human SN12C cells at 10 uM after 96 hrs by MTT assay; type: functional; set-up: scale not given: the % may be the effect or the level left
RXF 393 = assay: Growth inhibition of human RXF393 cells at 10 uM after 96 hrs by MTT assay; type: functional; set-up: scale not given: the % may be the effect or the level left
ACHN = assay: Growth inhibition of human ACHN cells at 10 uM after 96 hrs by MTT assay; type: functional; set-up: scale not given: the % may be the effect or the level left
A498 = assay: Growth inhibition of human A498 cells at 10 uM after 96 hrs by MTT assay; type: functional; set-up: scale not given: the % may be the effect or the level left
786-0 = assay: Growth inhibition of human 786-0 cells at 10 uM after 96 hrs by MTT assay; type: functional; set-up: scale not given: the % may be the effect or the level left
SK-OV-3 = assay: Growth inhibition of human SKOV3 cells at 10 uM after 96 hrs by MTT assay; type: functional; set-up: scale not given: the % may be the effect or the level left
NCI/ADR-RES = assay: Growth inhibition of human NCI/ADR-RES cells at 10 uM after 96 hrs by MTT assay; type: functional; set-up: scale not given: the % may be the effect or the level left
OVCAR-8 = assay: Growth inhibition of human OVCAR8 cells at 10 uM after 96 hrs by MTT assay; type: functional; set-up: scale not given: the % may be the effect or the level left
OVCAR-5 = assay: Growth inhibition of human OVCAR5 cells at 10 uM after 96 hrs by MTT assay; type: functional; set-up: scale not given: the % may be the effect or the level left
OVCAR-4 = assay: Growth inhibition of human OVCAR4 cells at 10 uM after 96 hrs by MTT assay; type: functional; set-up: scale not given: the % may be the effect or the level left
OVCAR-3 = assay: Growth inhibition of human OVCAR-3 cells at 10 uM after 96 hrs by MTT assay; type: functional; set-up: scale not given: the % may be the effect or the level left
IGROV-1 = assay: Growth inhibition of human IGROV1 cells at 10 uM after 96 hrs by MTT assay; type: functional; set-up: scale not given: the % may be the effect or the level left
UACC-62 = assay: Growth inhibition of human UACC62 cells at 10 uM after 96 hrs by MTT assay; type: functional; set-up: scale not given: the % may be the effect or the level left
UACC-257 = assay: Growth inhibition of human UACC257 cells at 10 uM after 96 hrs by MTT assay; type: functional; set-up: scale not given: the % may be the effect or the level left
SK-MEL-5 = assay: Growth inhibition of human SK-MEL-5 cells at 10 uM after 96 hrs by MTT assay; type: functional; set-up: scale not given: the % may be the effect or the level left
SK-MEL-28 = assay: Growth inhibition of human SK-MEL-28 cells at 10 uM after 96 hrs by MTT assay; type: functional; set-up: scale not given: the % may be the effect or the level left
SK-MEL-2 = assay: Growth inhibition of human SK-MEL-2 cells at 10 uM after 96 hrs by MTT assay; type: functional; set-up: scale not given: the % may be the effect or the level left
MDA-MB-435 = assay: Growth inhibition of human MDA-MB-435 cells at 10 uM after 96 hrs by MTT assay; type: functional; set-up: scale not given: the % may be the effect or the level left
M14 = assay: Growth inhibition of human M14 cells at 10 uM after 96 hrs by MTT assay; type: functional; set-up: scale not given: the % may be the effect or the level left
Malme-3M = assay: Growth inhibition of human MALME-3M cells at 10 uM after 96 hrs by MTT assay; type: functional; set-up: scale not given: the % may be the effect or the level left
LOX IMVI = assay: Growth inhibition of human LOXIMVI cells at 10 uM after 96 hrs by MTT assay; type: functional; set-up: scale not given: the % may be the effect or the level left
U-251 = assay: Growth inhibition of human U251 cells at 10 uM after 96 hrs by MTT assay; type: functional; set-up: scale not given: the % may be the effect or the level left
SNB-75 = assay: Growth inhibition of human SNB75 cells at 10 uM after 96 hrs by MTT assay; type: functional; set-up: scale not given: the % may be the effect or the level left
SNB-19 = assay: Growth inhibition of human SNB19 cells at 10 uM after 96 hrs by MTT assay; type: functional; set-up: scale not given: the % may be the effect or the level left
SF-539 = assay: Growth inhibition of human SF539 cells at 10 uM after 96 hrs by MTT assay; type: functional; set-up: scale not given: the % may be the effect or the level left
SF-268 = assay: Growth inhibition of human SF268 cells at 10 uM after 96 hrs by MTT assay; type: functional; set-up: scale not given: the % may be the effect or the level left
SW-620 = assay: Growth inhibition of human SW620 cells at 10 uM after 96 hrs by MTT assay; type: functional; set-up: scale not given: the % may be the effect or the level left
KM12 = assay: Growth inhibition of human KM12 cells at 10 uM after 96 hrs by MTT assay; type: functional; set-up: scale not given: the % may be the effect or the level left
HT-29 = assay: Growth inhibition of human HT-29 cells at 10 uM after 96 hrs by MTT assay; type: functional; set-up: scale not given: the % may be the effect or the level left
HCT-15 = assay: Growth inhibition of human HCT15 cells at 10 uM after 96 hrs by MTT assay; type: functional; set-up: scale not given: the % may be the effect or the level left
HCT-116 = assay: Growth inhibition of human HCT116 cells at 10 uM after 96 hrs by MTT assay; type: functional; set-up: scale not given: the % may be the effect or the level left
HCC 2998 = assay: Growth inhibition of human HCC2998 cells at 10 uM after 96 hrs by MTT assay; type: functional; set-up: scale not given: the % may be the effect or the level left
COLO 205 = assay: Growth inhibition of human COLO205 cells at 10 uM after 96 hrs by MTT assay; type: functional; set-up: scale not given: the % may be the effect or the level left
NCI-H522 = assay: Growth inhibition of human NCI-H522 cells at 10 uM after 96 hrs by MTT assay; type: functional; set-up: scale not given: the % may be the effect or the level left
NCI-H460 = assay: Growth inhibition of human NCI-H460 cells at 10 uM after 96 hrs by MTT assay; type: functional; set-up: scale not given: the % may be the effect or the level left
NCI-H322M = assay: Growth inhibition of human NCI-H322M cells at 10 uM after 96 hrs by MTT assay; type: functional; set-up: scale not given: the % may be the effect or the level left
NCI-H23 = assay: Growth inhibition of human NCI-H23 cells at 10 uM after 96 hrs by MTT assay; type: functional; set-up: scale not given: the % may be the effect or the level left
NCI-H226 = assay: Growth inhibition of human NCI-H226 cells at 10 uM after 96 hrs by MTT assay; type: functional; set-up: scale not given: the % may be the effect or the level left
HOP-92 = assay: Growth inhibition of human HOP92 cells at 10 uM after 96 hrs by MTT assay; type: functional; set-up: scale not given: the % may be the effect or the level left
HOP-62 = assay: Growth inhibition of human HOP62 cells at 10 uM after 96 hrs by MTT assay; type: functional; set-up: scale not given: the % may be the effect or the level left
EKVX = assay: Growth inhibition of human EKVX cells at 10 uM after 96 hrs by MTT assay; type: functional; set-up: scale not given: the % may be the effect or the level left
A549 = assay: Growth inhibition of human A549 cells at 10 uM after 96 hrs by MTT assay; type: functional; set-up: scale not given: the % may be the effect or the level left
SR = assay: Growth inhibition of human SR cells at 10 uM after 96 hrs by MTT assay; type: functional; set-up: scale not given: the % may be the effect or the level left
[3] = Growth inhibition of human RPMI8266 cells at 10 uM after 96 hrs by MTT assay; type: functional; set-up: scale not given: the % may be the effect or the level left
MOLT-4 = assay: Growth inhibition of human MOLT4 cells at 10 uM after 96 hrs by MTT assay; type: functional; set-up: scale not given: the % may be the effect or the level left
K562 = assay: Growth inhibition of human K562 cells at 10 uM after 96 hrs by MTT assay; type: functional; set-up: scale not given: the % may be the effect or the level left
HL-60(TB) = assay: Growth inhibition of human HL-60(TB) cells at 10 uM after 96 hrs by MTT assay; type: functional; set-up: scale not given: the % may be the effect or the level left
CCRF-CEM = assay: Growth inhibition of human CCRF-CEM cells at 10 uM after 96 hrs by MTT assay; type: functional; set-up: scale not given: the % may be the effect or the level left

C=C(C)[C@H]1CC=C(C)[C@@]2(O)[C@@H]1[C@H](c1ccccc1Br)O[C@@H]2C(=O)OCC1CCCC1
IC50 [1]: > 100 µM

C=C(C)[C@H]1CC(=O)C(C)=C2[C@@H](C(=O)OCC)O[C@@H](c3cccc(Br)c3)[C@@H]21
IC50 [1]: 30 µM

C=C(C)[C@H]1CC=C(C)[C@@]2(O)[C@@H]1[C@H](c1ccc(Cl)cc1Cl)O[C@@H]2C(=O)OCC
Activity (MDA-MB-468): 94.32%
Activity (T47D): 94.32%
Activity (BT-549): 139.44%
Activity [2]: 100.26%
Activity (MDA-MB-231): 101.68%
Activity (MCF7): 104.98%
Activity (DU-145): 110.29%
Activity (PC-3): 99.33%
Activity (UO-31): 90.72%
Activity (TK-10): 119.56%
Activity (SN12C): 98.08%
Activity (RXF 393): 95.61%
Activity (ACHN): 109.85%
Activity (A498): 102.47%
Activity (786-0): 87.09%
Activity (SK-OV-3): 98.68%
Activity (NCI/ADR-RES): 101.67%
Activity (OVCAR-8): 94.44%
Activity (OVCAR-5): 103.98%
Activity (OVCAR-4): 93.31%
Activity (OVCAR-3): 112.11%
Activity (IGROV-1): 82.34%
Activity (UACC-62): 84.48%
Activity (UACC-257): 94.54%
Activity (SK-MEL-5): 102.55%
Activity (SK-MEL-28): 113.23%
Activity (SK-MEL-2): 106.54%
Activity (MDA-MB-435): 107.24%
Activity (M14): 104.29%
Activity (Malme-3M): 117.74%
Activity (LOX IMVI): 98%
Activity (U-251): 103.59%
Activity (SNB-75): 82.61%
Activity (SNB-19): 87.9%
Activity (SF-539): 100.6%
Activity (SF-268): 100.46%
Activity (SW-620): 97.1%
Activity (KM12): 99.49%
Activity (HT-29): 93.83%
Activity (HCT-15): 108.1%
Activity (HCT-116): 84.08%
Activity (HCC 2998): 108.86%
Activity (COLO 205): 122.22%
Activity (NCI-H522): 82.73%
Activity (NCI-H460): 108.8%
Activity (NCI-H322M): 113.73%
Activity (NCI-H23): 97.89%
Activity (NCI-H226): 97.47%
Activity (HOP-92): 94.71%
Activity (HOP-62): 92.21%
Activity (EKVX): 104.39%
Activity (A549): 90.16%
Activity (SR): 82.5%
Activity [3]: 106.77%
Activity (MOLT-4): 98.02%
Activity (K562): 79.96%
Activity (HL-60(TB)): 100.94%
Activity (CCRF-CEM): 98.31%
IC50 [1]: 3 µM

C=C(C)[C@H]1CC=C(C)[C@@]2(O)[C@@H]1[C@H](c1cccc3ccccc13)O[C@@H]2C(=O)OC
IC50 [1]: 10 µM
